Results from ChEMBL document CHEMBL4819057, “Discovery of antiproliferative and anti-FAK inhibitory activity of 1,2,4-triazole derivatives containing acetamido carboxylic acid skeleton” (Bioorg Med Chem Lett, 2021).
Activity calls are given as the source filed them. The calls are words filed in the database; no cut-off is given here.

Experiments:
[1] = tested on: HepG2; test: Antiproliferative activity against human HepG2 cells assessed as growth inhibition; assay type: functional, cell-based
[2] = tested on: Hep 3B2; test: Antiproliferative activity against human Hep3B cells assessed as growth inhibition; assay type: functional, cell-based
[3] = molecular target: T1, Focal adhesion kinase 1 (Homo sapiens, UniProt Q05397); test: Inhibition of FAK (unknown origin)
Target sequence in this assay (Q05397 whole entry): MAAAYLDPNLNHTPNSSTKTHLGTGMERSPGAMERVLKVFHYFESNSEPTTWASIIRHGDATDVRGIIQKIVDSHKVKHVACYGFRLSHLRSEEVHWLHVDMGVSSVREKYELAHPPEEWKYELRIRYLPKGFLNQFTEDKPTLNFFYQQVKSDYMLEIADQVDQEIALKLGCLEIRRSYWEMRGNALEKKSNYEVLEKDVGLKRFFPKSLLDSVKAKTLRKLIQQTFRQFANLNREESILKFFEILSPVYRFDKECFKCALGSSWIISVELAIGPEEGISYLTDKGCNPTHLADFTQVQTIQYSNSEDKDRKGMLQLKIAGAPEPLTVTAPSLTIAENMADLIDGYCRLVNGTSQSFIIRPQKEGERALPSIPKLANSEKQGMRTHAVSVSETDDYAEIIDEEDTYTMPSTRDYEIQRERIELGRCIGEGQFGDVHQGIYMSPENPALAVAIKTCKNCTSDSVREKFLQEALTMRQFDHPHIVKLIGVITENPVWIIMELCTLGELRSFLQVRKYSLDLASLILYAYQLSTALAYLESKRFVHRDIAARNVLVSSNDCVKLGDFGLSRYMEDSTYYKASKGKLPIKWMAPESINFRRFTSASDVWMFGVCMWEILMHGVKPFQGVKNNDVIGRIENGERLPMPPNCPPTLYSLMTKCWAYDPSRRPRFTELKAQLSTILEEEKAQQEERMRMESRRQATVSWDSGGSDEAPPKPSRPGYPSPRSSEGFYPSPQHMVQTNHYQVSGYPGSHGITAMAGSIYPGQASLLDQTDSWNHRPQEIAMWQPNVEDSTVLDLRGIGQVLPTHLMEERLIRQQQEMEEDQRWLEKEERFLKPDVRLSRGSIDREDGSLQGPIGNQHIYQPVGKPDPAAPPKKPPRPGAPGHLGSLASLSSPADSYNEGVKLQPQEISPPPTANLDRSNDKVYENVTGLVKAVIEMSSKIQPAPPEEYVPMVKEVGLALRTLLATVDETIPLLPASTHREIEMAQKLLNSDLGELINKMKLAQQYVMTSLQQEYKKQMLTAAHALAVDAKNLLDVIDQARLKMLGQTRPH

[4] = molecular target: T1, Focal adhesion kinase 1; test: Inhibition of human FAK phosphorylation in human HepG2 cells at 4 uM by Western blot analysis; assay type: cell-based
Procedure, shortened: (§1)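 HepG2 cells treated, with DMSO as negative control (4 μM stated for p-FAK). Western blot for phospho-FAK, -PI3K, -Akt, -JNK and -STAT3 with GAPDH as loading control. Each phospho band is quantified by densitometry relative to its total protein. Means ± SEM of three experiments, with significance vs DMSO.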
Target sequence in this assay (Q05397 2-1052 limits assumed): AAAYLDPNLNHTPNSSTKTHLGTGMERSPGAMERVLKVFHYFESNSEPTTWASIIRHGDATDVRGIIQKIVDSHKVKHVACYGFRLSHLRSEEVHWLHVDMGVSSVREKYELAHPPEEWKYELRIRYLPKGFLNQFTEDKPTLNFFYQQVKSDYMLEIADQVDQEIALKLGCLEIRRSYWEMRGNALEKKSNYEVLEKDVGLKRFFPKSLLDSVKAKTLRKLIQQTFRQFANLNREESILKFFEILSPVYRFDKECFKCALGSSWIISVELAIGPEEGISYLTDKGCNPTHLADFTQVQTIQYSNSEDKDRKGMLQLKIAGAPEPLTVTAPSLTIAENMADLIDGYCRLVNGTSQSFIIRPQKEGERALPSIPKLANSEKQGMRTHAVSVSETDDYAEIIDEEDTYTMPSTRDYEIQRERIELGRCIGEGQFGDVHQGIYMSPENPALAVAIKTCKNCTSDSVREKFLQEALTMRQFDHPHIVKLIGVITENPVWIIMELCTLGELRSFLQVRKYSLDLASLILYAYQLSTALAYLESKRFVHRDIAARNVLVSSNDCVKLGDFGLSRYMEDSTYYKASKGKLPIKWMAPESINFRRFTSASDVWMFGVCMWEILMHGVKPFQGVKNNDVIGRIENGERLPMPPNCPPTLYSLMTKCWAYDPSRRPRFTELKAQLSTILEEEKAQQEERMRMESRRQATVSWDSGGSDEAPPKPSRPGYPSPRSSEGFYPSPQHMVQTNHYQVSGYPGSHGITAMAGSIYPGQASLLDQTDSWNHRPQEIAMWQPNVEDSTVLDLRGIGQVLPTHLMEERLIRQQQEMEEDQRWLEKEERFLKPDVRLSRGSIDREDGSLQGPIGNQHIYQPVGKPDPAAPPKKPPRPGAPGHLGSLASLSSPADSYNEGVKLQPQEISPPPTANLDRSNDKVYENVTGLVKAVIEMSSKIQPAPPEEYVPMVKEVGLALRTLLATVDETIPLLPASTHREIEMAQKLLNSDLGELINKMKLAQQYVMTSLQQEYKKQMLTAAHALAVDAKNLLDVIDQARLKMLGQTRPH

[5] = tested on: HepG2; test: Inhibition of PI3K in human HepG2 cells assessed as reduction in PI3K phosphorylation by Westernblot analysis; assay type: cell-based; procedure, shortened: as §1
[6] = molecular target: RAC-alpha serine/threonine-protein kinase (Homo sapiens) (UniProt P31749); test: Inhibition of Akt in human HepG2 cells assessed as reduction in Akt phosphorylation by Westernblot analysis; assay type: cell-based; procedure, shortened: as §1
Chain of RAC-alpha serine/threonine-protein kinase (Homo sapiens) (P31749 whole entry): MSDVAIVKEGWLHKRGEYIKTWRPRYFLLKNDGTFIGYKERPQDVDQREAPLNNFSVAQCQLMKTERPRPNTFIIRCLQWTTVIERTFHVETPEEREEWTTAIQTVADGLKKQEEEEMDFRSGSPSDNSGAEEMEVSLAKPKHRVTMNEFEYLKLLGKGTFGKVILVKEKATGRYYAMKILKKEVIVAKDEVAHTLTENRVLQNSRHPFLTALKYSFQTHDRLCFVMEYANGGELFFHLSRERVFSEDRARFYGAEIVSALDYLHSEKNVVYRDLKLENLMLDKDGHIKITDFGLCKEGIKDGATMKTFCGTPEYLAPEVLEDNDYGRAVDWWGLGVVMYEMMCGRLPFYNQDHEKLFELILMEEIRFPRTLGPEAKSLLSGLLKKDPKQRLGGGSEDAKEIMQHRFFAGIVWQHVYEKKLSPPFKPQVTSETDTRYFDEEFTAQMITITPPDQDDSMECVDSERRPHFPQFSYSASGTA

[7] = molecular target: c-Jun N-terminal kinase, JNK (Homo sapiens) (UniProt P45983+P53779+P45984); test: Inhibition of JNK in human HepG2 cells assessed as reduction in JNK phosphorylation by Westernblot analysis; assay type: cell-based; procedure, shortened: as §1
[8] = molecular target: Signal transducer and activator of transcription 3 (Homo sapiens) (UniProt P40763); test: Inhibition of STAT3 in human HepG2 cells assessed as reduction in STAT3 phosphorylation by Westernblot analysis; assay type: cell-based; procedure, shortened: as §1
Chain of Signal transducer and activator of transcription 3 (Homo sapiens) (P40763 whole entry): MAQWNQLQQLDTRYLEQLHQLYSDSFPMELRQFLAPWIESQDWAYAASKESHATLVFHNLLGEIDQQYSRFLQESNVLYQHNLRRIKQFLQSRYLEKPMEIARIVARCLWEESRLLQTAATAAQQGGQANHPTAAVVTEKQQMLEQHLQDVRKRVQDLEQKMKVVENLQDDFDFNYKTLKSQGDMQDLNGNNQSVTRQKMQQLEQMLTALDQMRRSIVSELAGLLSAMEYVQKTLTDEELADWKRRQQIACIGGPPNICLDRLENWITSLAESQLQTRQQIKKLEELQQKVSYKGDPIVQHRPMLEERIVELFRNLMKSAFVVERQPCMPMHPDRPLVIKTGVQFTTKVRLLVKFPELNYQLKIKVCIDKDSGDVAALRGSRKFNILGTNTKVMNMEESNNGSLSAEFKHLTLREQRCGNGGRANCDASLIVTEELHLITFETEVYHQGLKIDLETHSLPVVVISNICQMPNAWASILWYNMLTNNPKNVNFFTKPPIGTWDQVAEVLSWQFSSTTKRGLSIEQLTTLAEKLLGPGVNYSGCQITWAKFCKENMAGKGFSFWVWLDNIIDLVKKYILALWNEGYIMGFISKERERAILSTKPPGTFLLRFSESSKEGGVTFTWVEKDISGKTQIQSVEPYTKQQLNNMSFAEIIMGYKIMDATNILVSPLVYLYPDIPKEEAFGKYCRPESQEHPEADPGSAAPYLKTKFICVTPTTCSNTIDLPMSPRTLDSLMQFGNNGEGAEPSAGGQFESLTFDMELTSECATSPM

[9] = tested on: HepG2; test: Induction of cell cycle arrest in human HepG2 assessed as accumulation of cells at S phase at 3.78 uM incubated for 24 hrs by Flow cytometric analysis; assay type: functional
[10] = tested on: HepG2; test: Induction of apoptosis in human HepG2 cells assessed as early apoptotic cells after 24 hrs by Annexin V/propidium iodide staining based assay (reference value: 0.33%); assay type: functional
[11] = tested on: HepG2; test: Induction of apoptosis in human HepG2 cells assessed as late apoptotic cells after 24 hrs by Annexin V/propidium iodide staining based assay (reference value: 0.09%); assay type: functional
[12] = tested on: HepG2; test: Induction of apoptosis in human HepG2 cells assessed as necrotic cells after 24 hrs by Annexin V/propidium iodide staining based assay (reference value: 0.79%); assay type: functional
[13] = tested on: HepG2; test: Induction of cell cycle arrest in human HepG2 assessed as accumulation of cells at sub G1 phase at 3.78 uM incubated for 24 hrs by Flow cytometric analysis

Row | SMILES | IC50 [1] [µM] | IC50 [2] [µM] | IC50 [3] [µM] | inhibition [4] | inhibition [5] | inhibition [6] | inhibition [7] | inhibition [8] | Activity [9] [%] | Activity [10] [%] | Activity [11] [%] | Activity [12] [%] | Activity [13] [%]
1 | CCn1c(SCC(=O)Nc2ccc(C(=O)O)cc2)nnc1-c1ccncc1 | 41 | 17.9 |  |  |  |  |  |  |  |  |  |  | 
2 | C=CCn1c(SCC(=O)Nc2ccc(C(=O)O)cc2)nnc1-c1ccncc1 | 4.72 | 2.88 | 0.0364 | Active | Active | Active | Active | Active |  |  |  |  | 
3 | O=C(CSc1nnc(-c2ccncc2)n1-c1ccccc1)Nc1ccc(C(=O)O)cc1 | 3.78 | 4.83 | 0.0181 | Active | Active | Active | Active | Active | 54.11 | 5.31 | 23.71 | 12.59 | 41.61
4 | Cn1c(SCC(=O)Nc2ccc(C(=O)O)cc2)nnc1-c1ccncc1 | 8.83 | 3.87 |  |  |  |  |  |  |  |  |  |  | 
5 | COc1cccc2c1C(=O)c1c(O)c3c(c(O)c1C2=O)C[C@@](O)(C(=O)CO)C[C@@H]3O[C@H]1C[C@H](N)[C@H](O)[C@H](C)O1 [DOXORUBICIN] | 1.99 | 7.21 |  |  |  |  |  |  |  |  |  |  | 
